Source: ChEMBL document CHEMBL4011598, “Sulfonamides as Selective NaV1.7 Inhibitors: Optimizing Potency and Pharmacokinetics While Mitigating Metabolic Liabilities” (J Med Chem, 2017)
In brackets after ≈: the same amount, converted by molar mass.

Key:
PXR (NR1I2) = molecular target: T1, PXR (NR1I2) (Homo sapiens, UniProt O75469); test: Activation of human PXR at 10 uM in presence of rifampicin; type: ADME; conditions: read-out: Activity
T1 sequence (O75469 whole entry): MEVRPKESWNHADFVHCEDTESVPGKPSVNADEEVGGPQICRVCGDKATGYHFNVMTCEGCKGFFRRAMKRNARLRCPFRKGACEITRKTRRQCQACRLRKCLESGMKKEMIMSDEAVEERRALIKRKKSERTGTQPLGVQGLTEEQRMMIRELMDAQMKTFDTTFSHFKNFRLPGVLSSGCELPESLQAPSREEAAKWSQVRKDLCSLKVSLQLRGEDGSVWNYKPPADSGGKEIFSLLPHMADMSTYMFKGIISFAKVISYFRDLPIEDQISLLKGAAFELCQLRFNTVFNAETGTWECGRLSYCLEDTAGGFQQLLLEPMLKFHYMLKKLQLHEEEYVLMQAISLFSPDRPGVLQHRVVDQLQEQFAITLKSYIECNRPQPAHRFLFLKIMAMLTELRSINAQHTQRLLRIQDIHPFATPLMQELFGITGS

[1] = molecular target: Sodium channel protein type 9 subunit alpha (Homo sapiens, UniProt Q15858); test: Inhibition of human Nav1.7 expressed in HEK293 cells incubated for 3 to 5 mins at -125 mV holding potential by electrophysiology assay; type: cell-based
[2] = Intrinsic clearance in rat liver microsomes at 1 uM after 1 to 40 mins in presence of NADPH by LC-MS/MS analysis; type: ADME, microsome; conditions: read-out: CLH
[3] = molecular target: Sodium channel protein type 5 subunit alpha (Homo sapiens, UniProt Q14524); test: Inhibition of human Nav1.5 expressed in HEK293 cells assessed as reduction in peak inward current by ionworks quattro electrophysiology assay; type: cell-based
[4] = Intrinsic clearance in human liver microsomes at 1 uM after 1 to 40 mins in presence of NADPH by LC-MS/MS analysis; type: ADME, microsome; conditions: read-out: CLH
Cytochrome P450 3A4 [5] = molecular target: T2, Cytochrome P450 3A4 (Homo sapiens, UniProt P08684); test: Inhibition of CYP3A4 (unknown origin); type: ADME
[6] = Total clearance in rat at 0.5 mg/kg, iv; type: ADME, organism-based; conditions: in vivo
Outline: (§1)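 Male rats given a single 0.5 mg/kg iv dose in DMSO. Unbound clearance (CLu) is total clearance divided by fu, the unbound fraction in plasma.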

Canis familiaris = test: Unbound clearance in dog at 0.25 mg/kg, iv; type: ADME, organism-based, Canis lupus familiaris; conditions: in vivo
Outline: (§2)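 Male dogs received a single 0.25 mg/kg iv dose in DMSO. Unbound clearance (CLu) is total clearance divided by fu, the unbound fraction in plasma.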

Rattus norvegicus = test: Unbound clearance in rat at 0.5 mg/kg, iv; type: ADME, organism-based; conditions: in vivo; outline: as §1
[7] = Total clearance in dog at 0.25 mg/kg, iv; type: ADME, organism-based, Canis lupus familiaris; conditions: in vivo; outline: as §2
Cytochrome P450 3A4 [8] = molecular target: T2, Cytochrome P450 3A4; test: Induction of CYP3A4 in human hepatocytes at 10 uM relative to rifampicin
[9] = Intrinsic clearance in dog liver microsomes; type: ADME, Canis lupus familiaris, microsome; conditions: read-out: CLH
[10] = Aqueous solubility of the compound in PBS after 48 hrs by shake flask method; type: physicochemical

Sequence of Sodium channel protein type 9 subunit alpha (Q15858 whole entry): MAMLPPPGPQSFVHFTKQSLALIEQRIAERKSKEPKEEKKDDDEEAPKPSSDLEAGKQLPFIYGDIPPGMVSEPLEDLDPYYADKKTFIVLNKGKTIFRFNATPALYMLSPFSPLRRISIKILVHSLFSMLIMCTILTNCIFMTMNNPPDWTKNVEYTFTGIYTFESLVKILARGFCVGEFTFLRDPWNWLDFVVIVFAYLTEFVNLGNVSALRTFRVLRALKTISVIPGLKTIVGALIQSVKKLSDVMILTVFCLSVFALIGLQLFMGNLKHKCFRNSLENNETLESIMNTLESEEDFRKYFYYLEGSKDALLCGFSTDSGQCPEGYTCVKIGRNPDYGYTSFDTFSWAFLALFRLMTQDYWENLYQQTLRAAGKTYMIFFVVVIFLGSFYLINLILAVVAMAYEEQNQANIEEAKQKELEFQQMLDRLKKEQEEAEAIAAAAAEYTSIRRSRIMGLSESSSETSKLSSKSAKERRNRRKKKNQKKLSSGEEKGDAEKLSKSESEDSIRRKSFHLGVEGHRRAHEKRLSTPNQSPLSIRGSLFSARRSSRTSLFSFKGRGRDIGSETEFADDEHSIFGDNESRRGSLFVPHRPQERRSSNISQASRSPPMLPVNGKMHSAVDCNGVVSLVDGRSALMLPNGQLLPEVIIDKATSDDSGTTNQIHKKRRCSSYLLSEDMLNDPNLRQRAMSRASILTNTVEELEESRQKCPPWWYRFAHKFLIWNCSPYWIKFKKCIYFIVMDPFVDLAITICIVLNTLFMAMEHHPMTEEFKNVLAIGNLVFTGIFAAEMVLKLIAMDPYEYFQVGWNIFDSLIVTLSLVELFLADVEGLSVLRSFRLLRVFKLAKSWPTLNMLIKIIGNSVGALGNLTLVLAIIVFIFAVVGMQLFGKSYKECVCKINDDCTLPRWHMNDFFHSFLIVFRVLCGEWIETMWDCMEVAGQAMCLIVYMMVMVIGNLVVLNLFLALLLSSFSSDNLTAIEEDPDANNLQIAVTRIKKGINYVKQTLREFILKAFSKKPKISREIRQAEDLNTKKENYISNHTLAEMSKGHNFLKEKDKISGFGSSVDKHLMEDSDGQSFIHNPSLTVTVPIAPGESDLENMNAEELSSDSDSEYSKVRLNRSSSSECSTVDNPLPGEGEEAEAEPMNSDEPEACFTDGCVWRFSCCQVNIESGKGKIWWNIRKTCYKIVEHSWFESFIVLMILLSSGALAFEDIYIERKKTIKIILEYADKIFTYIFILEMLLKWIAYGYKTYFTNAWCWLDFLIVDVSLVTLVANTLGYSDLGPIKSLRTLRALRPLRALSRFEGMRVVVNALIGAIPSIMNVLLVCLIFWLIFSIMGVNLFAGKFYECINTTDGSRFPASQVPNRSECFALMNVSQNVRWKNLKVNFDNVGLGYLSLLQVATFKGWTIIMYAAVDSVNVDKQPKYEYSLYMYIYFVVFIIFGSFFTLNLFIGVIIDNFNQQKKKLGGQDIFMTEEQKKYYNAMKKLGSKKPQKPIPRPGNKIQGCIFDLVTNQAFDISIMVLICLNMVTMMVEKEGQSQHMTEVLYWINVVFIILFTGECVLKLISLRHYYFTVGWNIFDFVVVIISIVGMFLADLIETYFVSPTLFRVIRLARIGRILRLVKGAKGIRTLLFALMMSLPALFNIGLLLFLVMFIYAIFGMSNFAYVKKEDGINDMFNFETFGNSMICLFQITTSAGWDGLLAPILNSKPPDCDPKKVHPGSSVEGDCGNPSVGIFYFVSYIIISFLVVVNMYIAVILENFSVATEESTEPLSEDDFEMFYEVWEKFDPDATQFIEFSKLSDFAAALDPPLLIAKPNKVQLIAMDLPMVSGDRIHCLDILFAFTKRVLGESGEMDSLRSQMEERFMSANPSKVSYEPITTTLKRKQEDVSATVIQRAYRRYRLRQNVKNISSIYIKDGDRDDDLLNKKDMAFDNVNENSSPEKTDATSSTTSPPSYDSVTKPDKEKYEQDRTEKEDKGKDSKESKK
Sequence of Sodium channel protein type 5 subunit alpha (Q14524 whole entry): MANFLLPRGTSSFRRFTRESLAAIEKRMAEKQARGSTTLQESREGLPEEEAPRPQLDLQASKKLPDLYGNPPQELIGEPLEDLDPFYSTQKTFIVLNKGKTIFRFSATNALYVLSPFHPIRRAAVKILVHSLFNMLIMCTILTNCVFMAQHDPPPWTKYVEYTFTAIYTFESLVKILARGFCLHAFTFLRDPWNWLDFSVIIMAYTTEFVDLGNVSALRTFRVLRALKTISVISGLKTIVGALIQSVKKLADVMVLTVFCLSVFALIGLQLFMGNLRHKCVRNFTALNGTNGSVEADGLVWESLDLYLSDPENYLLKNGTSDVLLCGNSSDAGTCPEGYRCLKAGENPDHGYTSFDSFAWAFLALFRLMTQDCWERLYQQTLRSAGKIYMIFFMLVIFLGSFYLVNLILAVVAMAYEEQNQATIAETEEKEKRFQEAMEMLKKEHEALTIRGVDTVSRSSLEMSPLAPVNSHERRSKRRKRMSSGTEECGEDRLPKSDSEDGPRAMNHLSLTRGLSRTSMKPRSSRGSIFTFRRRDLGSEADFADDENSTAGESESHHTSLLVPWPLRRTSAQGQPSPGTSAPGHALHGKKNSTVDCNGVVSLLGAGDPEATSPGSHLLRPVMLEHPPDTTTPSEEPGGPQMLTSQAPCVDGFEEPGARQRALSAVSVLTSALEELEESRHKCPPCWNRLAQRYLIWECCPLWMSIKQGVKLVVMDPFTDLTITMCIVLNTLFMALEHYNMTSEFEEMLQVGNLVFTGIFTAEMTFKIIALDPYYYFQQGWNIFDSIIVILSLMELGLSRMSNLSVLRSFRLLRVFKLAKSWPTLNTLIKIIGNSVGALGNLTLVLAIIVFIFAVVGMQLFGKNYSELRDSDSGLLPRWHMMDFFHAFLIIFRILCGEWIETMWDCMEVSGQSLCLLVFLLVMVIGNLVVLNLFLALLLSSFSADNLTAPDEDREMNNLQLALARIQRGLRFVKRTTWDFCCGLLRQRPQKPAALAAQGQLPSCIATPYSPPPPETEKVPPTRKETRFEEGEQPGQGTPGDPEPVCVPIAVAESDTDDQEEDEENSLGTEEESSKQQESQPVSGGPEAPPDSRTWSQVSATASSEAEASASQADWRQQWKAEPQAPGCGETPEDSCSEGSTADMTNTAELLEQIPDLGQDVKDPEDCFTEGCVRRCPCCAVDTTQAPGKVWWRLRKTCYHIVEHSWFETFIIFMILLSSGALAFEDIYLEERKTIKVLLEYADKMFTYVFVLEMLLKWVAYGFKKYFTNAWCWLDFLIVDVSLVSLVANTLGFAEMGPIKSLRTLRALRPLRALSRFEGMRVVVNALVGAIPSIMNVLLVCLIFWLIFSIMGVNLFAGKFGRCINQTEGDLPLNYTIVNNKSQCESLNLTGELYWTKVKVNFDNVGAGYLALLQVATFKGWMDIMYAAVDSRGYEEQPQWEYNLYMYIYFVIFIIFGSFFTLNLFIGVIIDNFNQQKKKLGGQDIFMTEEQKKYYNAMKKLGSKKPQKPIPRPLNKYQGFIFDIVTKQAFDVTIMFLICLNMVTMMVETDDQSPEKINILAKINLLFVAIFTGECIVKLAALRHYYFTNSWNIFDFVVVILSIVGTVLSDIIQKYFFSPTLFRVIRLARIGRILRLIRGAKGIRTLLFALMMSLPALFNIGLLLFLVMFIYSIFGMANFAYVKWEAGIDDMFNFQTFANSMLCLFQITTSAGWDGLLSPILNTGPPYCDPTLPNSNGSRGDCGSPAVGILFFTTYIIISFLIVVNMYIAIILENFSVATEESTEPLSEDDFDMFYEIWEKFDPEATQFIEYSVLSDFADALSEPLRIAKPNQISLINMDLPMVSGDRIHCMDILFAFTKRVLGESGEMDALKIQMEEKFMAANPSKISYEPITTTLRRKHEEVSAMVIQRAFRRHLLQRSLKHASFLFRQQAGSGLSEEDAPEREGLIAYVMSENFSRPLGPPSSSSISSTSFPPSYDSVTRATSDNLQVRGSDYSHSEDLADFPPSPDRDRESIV
T2 sequence (P08684 whole entry): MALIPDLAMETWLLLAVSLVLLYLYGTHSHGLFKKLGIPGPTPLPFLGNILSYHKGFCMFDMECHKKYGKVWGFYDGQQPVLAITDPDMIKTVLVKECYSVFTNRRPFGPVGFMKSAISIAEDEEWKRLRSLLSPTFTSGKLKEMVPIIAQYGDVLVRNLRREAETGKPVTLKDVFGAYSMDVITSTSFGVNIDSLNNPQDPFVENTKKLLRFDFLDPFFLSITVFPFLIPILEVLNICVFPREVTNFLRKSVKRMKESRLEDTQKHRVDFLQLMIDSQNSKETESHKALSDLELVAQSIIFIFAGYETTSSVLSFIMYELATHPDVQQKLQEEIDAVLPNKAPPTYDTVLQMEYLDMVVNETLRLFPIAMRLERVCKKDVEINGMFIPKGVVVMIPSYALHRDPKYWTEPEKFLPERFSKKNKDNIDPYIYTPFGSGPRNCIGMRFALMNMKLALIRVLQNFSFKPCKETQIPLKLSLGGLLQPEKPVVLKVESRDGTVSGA

| Compound | activity at 10 µM (PXR (NR1I2)) [%] | IC50 [1] [nM] | microsomal CLint at 1 µM [2] [µL/min/mg] | microsomal CLint at 1 µM [4] [µL/min/mg] | IC50 (Cytochrome P450 3A4 [5]) [nM] | clearance [6] [mL/min/kg] | CL free (Canis familiaris) [mL/min/kg] | CL free (Rattus norvegicus) [mL/min/kg] | clearance [7] [mL/min/kg] | Activity (Cytochrome P450 3A4 [8]) [%] | microsomal CLint [9] [µL/min/mg] | solubility thermodynamic at 48 h [10] [µM] | IC50 [3] [nM] |
| --- | --- | --- | --- | --- | --- | --- | --- | --- | --- | --- | --- | --- | --- |
| COc1cc(-c2cccc(C(F)(F)F)c2)c(C#N)cc1-c1nccc2cc(S(=O)(=O)Nc3ccon3)ccc12 | 5 | 28 | – | – | – | – | – | – | – | – | – | – | – |
| COc1cc(-c2cccc(C(F)(F)F)c2)ccc1-c1nccc2cc(S(=O)(=O)Nc3ccon3)ccc12 | 7 | 61 | – | – | – | – | – | – | – | – | – | – | – |
| COc1cc(-c2ccc(Cl)c(C)c2)c(F)cc1-c1nccc2cc(S(=O)(=O)Nc3ccon3)ccc12 | 1 | – | 21 | 35 | – | – | – | – | – | – | – | – | > 10000 |
| COc1cc(-c2cccc(F)c2)c(Cl)cc1-c1nccc2cc(S(=O)(=O)Nc3ncccn3)ccc12 | 31 | 120 | 32 | < 14 | > 27000 | – | – | – | – | – | – | – | > 10000 |
| COc1cc(-c2cccc(F)c2)c(Cl)cc1-c1nccc2cc(S(=O)(=O)Nc3ncco3)ccc12 | 38 | – | 98 | 46 | > 27000 | – | – | – | – | – | – | – | > 10000 |
| COc1cc(-c2cccc(F)c2)c(Cl)cc1-c1nccc2cc(S(=O)(=O)Nc3ncns3)ccc12 | 5.9 | – | < 14 | < 14 | 800 | – | – | – | – | – | – | – | 1500 |
| COc1cc(-c2cc(F)cc(F)c2)c(C#N)cc1-c1nccc2cc(S(=O)(=O)Nc3ccon3)ccc12 | 54 | 140 | – | – | – | – | – | – | – | – | – | – | – |
| COc1cc(C(F)(F)F)ccc1-c1nccc2cc(S(=O)(=O)Nc3ccncn3)ccc12 | – | 730 | – | – | 7200 | 4.33 | 26.7 | 183 | 0.917 | 177 | – | – | > 30000 |
| COc1cc(-c2cccc(F)c2)ccc1-c1nccc2cc(S(=O)(=O)Nc3ccncn3)ccc12 | – | 150 | < 14 | < 14 | 1300 | 28.3 | 152 | 6500 | 0.817 | 12 | < 14 | 344 (≈ 167 µg/mL) | > 30000 |
| COc1cc(C(F)(F)F)ccc1-c1ncnc2cc(S(=O)(=O)Nc3nccs3)ccc12 | – | – | – | – | > 50000 | – | 200 | 450 | 0.217 | 128 | – | – | > 30000 |
| COc1cc(-c2cc(F)cc(F)c2)ccc1-c1nccc2cc(S(=O)(=O)Nc3ccon3)ccc12 | 38 | – | – | – | – | – | – | – | – | – | – | – | – |
| COc1cc(-c2cccc(F)c2)c(Cl)cc1-c1nccc2cc(S(=O)(=O)Nc3ccncn3)ccc12 | 24 | 65 | < 14 | < 14 | > 27000 | – | – | – | – | – | – | – | > 10000 |
| COc1cc(-c2cc(F)cnc2OC)c(F)cc1-c1nccc2cc(S(=O)(=O)Nc3ccon3)ccc12 | 151 | – | 21 | < 14 | – | – | – | – | – | – | – | – | > 10000 |
| COc1cc(-c2cccc(C)c2)c(F)cc1-c1nccc2cc(S(=O)(=O)Nc3ccon3)ccc12 | 54 | 47 | 34 | 36 | – | – | – | – | – | – | – | – | > 10000 |
| COc1cc(-c2cccc(F)c2)c(Cl)cc1-c1nccc2cc(S(=O)(=O)Nc3cccnn3)ccc12 | 52 | – | 29 | < 14 | > 27000 | – | – | – | – | – | – | – | – |
| COc1cc(-c2cc(F)cc(F)c2)c(F)cc1-c1nccc2cc(S(=O)(=O)Nc3ccon3)ccc12 | 47 | 40 | < 14 | 30 | – | – | – | – | – | – | – | – | > 10000 |
| COc1cc(-c2ccc(C(F)(F)F)cc2)c(F)cc1-c1nccc2cc(S(=O)(=O)Nc3ccon3)ccc12 | 0 | – | < 14 | < 14 | – | – | – | – | – | – | – | – | > 10000 |
| COc1cc(-c2cccc(Cl)c2)c(F)cc1-c1nccc2cc(S(=O)(=O)Nc3ccon3)ccc12 | 34 | – | 34 | 36 | – | – | – | – | – | – | – | – | – |

Second part, led by results:

| activity at 10 µM (PXR (NR1I2)) [%] | IC50 [1] [nM] | microsomal CLint at 1 µM [2] [µL/min/mg] | microsomal CLint at 1 µM [4] [µL/min/mg] | IC50 (Cytochrome P450 3A4 [5]) [nM] | clearance [6] [mL/min/kg] | CL free (Canis familiaris) [mL/min/kg] | CL free (Rattus norvegicus) [mL/min/kg] | clearance [7] [mL/min/kg] | Activity (Cytochrome P450 3A4 [8]) [%] | microsomal CLint [9] [µL/min/mg] | solubility thermodynamic at 48 h [10] [µM] | Compound | IC50 [3] [nM] |
| --- | --- | --- | --- | --- | --- | --- | --- | --- | --- | --- | --- | --- | --- |
| 27 | – | 18 | < 14 | – | 35 | 8500 | 25000 | 13.7 | – | – | – | COc1cc(-c2cccc(F)c2)c(Cl)cc1-c1[nH]c(=O)cc2cc(S(=O)(=O)Nc3ccon3)ccc12 | 820 |
| 54 | 120 | 25 | 16 | – | 35 | 517 | 10300 | 1.83 | – | – | – | COc1cc(-c2cccc(F)c2)c(Cl)cc1-c1nn(C)c(=O)c2cc(S(=O)(=O)Nc3ccon3)ccc12 | – |
| 69 | – | 21 | < 14 | – | – | – | – | – | – | – | – | COc1cc(-c2cccc(F)c2)c(Cl)cc1-c1c(=O)n(C)cc2cc(S(=O)(=O)Nc3ccon3)ccc12 | > 10000 |
| 68 | 49 to 51 | 18 | < 14 | > 27000 | 0.783 | 26.7 to 31.7 | 700 | 0.05 | 58 | – | – | COc1cc(-c2cccc(F)c2)c(Cl)cc1-c1nccc2cc(S(=O)(=O)Nc3ccon3)ccc12 | > 10000 |
| 28 | – | 28 | 15 | – | – | 2330 | – | 2.17 | – | – | – | COc1cc(-c2cccc(F)c2)c(Cl)cc1-c1ncc(O)c2cc(S(=O)(=O)Nc3ccon3)ccc12 | – |
| 59 | – | 58 | 21 | – | – | 417 | – | 2 | – | – | – | COc1cc(-c2cccc(F)c2)c(Cl)cc1-c1ncnc2cc(S(=O)(=O)Nc3ccon3)ccc12 | – |
| 10 | 47 | 20 | < 14 | > 27000 | 26.7 | 2570 | 15700 | 2.83 | – | – | – | COc1cc(-c2cccc(F)c2)c(Cl)cc1-c1nccc2cc(S(=O)(=O)Nc3ncon3)ccc12 | – |
| 95 | – | < 14 | < 14 | – | – | – | – | – | – | – | – | COc1cc(-c2cccc(F)c2)c(Cl)cc1-c1c(N)nnc2cc(S(=O)(=O)Nc3ccon3)ccc12 | 140 |
